Laboratory results reported in ChEMBL document CHEMBL4251624, “Synthesis of podophyllotoxin linked β-carboline congeners as potential anticancer agents and DNA topoisomerase II inhibitors” (Eur J Med Chem, 2018).
Active and inactive are the calls of the source. The rule behind the calls is not given here.

Columns and labels:
Homo sapiens = species on record: Homo sapiens; assay: Poisoning activity at topoisomerase-2 (unknown origin) assessed as reduction in ATP-dependent decatenation of kinetoplast DNA by measuring linear DNA formation at 10 uM after 30 mins by ethidium bromide staining based UV trans-illumination assay
In short: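 Topo II (5 units, set to decatenate about 100% of kDNA) with 200–300 ng kDNA in 20 μl containing 120 mM KCl, 50 mM Tris-HCl pH 8, 10 mM MgCl2, 0.5 mM DTT, 0.5 mM ATP and BSA. Incubated 30 min at 37 °C, then stopped with SDS plus proteinase K for 10 min at 37 °C. Products run on 1% agarose at 100 V for about 40 min, EtBr-stained and viewed under UV. Etoposide 10 μM served as positive control.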

A549 = assay: Cytotoxicity against human A549 cells after 48 hrs by MTT assay; format: functional, cell-based; conditions: A549, 48 h
In short: (§1)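 MTT assay. Cells seeded at 1×10^4 per well in DMEM or MEM with 10% FBS and grown 24 h at 37 °C under CO2. Compounds added for 48 h, then MTT (5 mg/mL stock) for 4 h. Formazan dissolved in DMSO and read at 570 nm. IC50 is the average of three independent experiments.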

HT-29 = assay: Cytotoxicity against human HT-29 cells after 48 hrs by MTT assay; format: functional, cell-based; conditions: HT-29, 48 h; in short: as §1
DU-145 = assay: Induction of DNA damage in human DU145 cells after 24 hrs using propidium iodide stain by electrophoresis based fluorescence microscopic method; format: functional, cell-based
In short: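 DU-145 cells seeded in 60 mm dishes, treated at 10 μM for 24 h alongside an untreated control. Slides were washed three times in 0.4 M Tris-HCl pH 7.5, electrophoresed 20 min at 40 V in 0.5% TBE pH 8, PI-stained 30 min, and imaged at 20x.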

HeLa = assay: Cytotoxicity against human HeLa cells after 48 hrs by MTT assay; format: functional, cell-based; in short: as §1
MDA-MB-231 = assay: Cytotoxicity against human MDA-MB-231 cells after 48 hrs by MTT assay; format: functional, cell-based; conditions: MDA-MB-231, 48 h; in short: as §1

`COc1cc([C@@H]2c3cc4c(cc3[C@@H](O[C@@H]3O[C@@H]5CO[C@@H](C)O[C@H]5[C@H](O)[C@H]3O)[C@H]3COC(=O)[C@H]23)OCO4)cc(OC)c1O` [ETOPOSIDE] was tested, and the Activity (Homo sapiens) was “Active”, the IC50 (A549) was 2270 nM and the IC50 (HT-29) was 1640 nM. For the same compound, the Activity (DU-145) was “Active”, the IC50 (HeLa) was 1930 nM and the IC50 (MDA-MB-231) was 1910 nM.
